How the values were obtained:
[1] = target: Aurora kinase A (Homo sapiens) (UniProt O14965); test: Inhibition of human AURKA (E122 to K401 residues) expressed in mammalian expression system assessed as residual activity at 5 uM by KINOMEscan assay relative to control
[2] = target: Serine/threonine-protein kinase RIO2 (Homo sapiens, UniProt Q9BVS4); test: Binding affinity to human RIOK2 (M1 to D313 residues) expressed in mammalian expression system by KINOMEscan assay
[3] = target: Serine/threonine-protein kinase pim-1 (Homo sapiens, UniProt P11309); test: Binding affinity to human PIM1 (A15 to K313 residues) expressed in bacterial expression system by KINOMEscan assay
[4] = target: T1, Hepatocyte growth factor receptor (Homo sapiens, UniProt P08581); test: Binding affinity to human MET (D1010 to S1367 residues) expressed in bacterial expression system by KINOMEscan assay
[5] = system: SW-620; test: Induction of apoptosis in human SW620 cells assessed as late apoptotic cells at 50 uM after 48 hrs by Annexin-V-FITC/propidium iodide staining based flow cytometry (reference value: 1.2%); assay type: functional
[6] = target: Inhibitor of nuclear factor kappa-B kinase subunit alpha (Homo sapiens, UniProt O15111); test: Binding affinity to full length human IKKalpha (M1 to E745 residues) expressed in mammalian expression system by KINOMEscan assay
[7] = target: T1, Hepatocyte growth factor receptor; test: Inhibition of human MET (D1010 to S1367 residues) expressed in bacterial expression system assessed as residual activity at 5 uM by KINOMEscan assay relative to control
[8] = system: SW-620; test: Growth inhibition of human SW620 cells by MTT assay; assay type: functional
Outline: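 MTT viability assay: 3×10³ cells/well were pre-incubated for 24 h, then exposed to 0, 12.5, 25, 50, 100 or 200 μM for 12, 24, 48 or 72 h. MTT was added at 0.5 mg/mL final for 4 h, formazan dissolved in DMSO, and absorbance read at 570 nm. GI₅₀ was taken from growth-inhibition curves; mean ± SD of three independent experiments, each in sextuplicate.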

[9] = system: SW-620; test: Cell cycle arrest in human SW620 cells assessed as accumulation at G1-phase at 75 uM after 48 hrs by propidium iodide staining based flow cytometry (reference value: 40.56%); assay type: functional
[10] = system: SW-620; test: Antiproliferative activity against human SW620 cells after 48 hrs by BrdU/DAPI staining based immunofluorescence assay; assay type: functional, cell-based
Outline: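 Cells seeded at 20,000 per well after reaching 80% confluence; exposed 48 h to 0, 25, 50, 75 μM, then 10 μM BrdU for 2 h. Paraformaldehyde fixation, 2 M HCl 30 min, 10% goat serum block, anti-BrdU primary overnight at 4 °C, secondary 120 min at room temperature, DAPI 300 nM. Fluorescence microscopy; percent BrdU-positive nuclei, mean ± SD of three independent experiments.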

[11] = system: SW-620; test: Cell cycle arrest in human SW620 cells assessed as accumulation at G2-phase at 75 uM after 48 hrs by propidium iodide staining based flow cytometry (reference value: 14.08%); assay type: functional
[12] = system: SW-620; test: Cell cycle arrest in human SW620 cells assessed as accumulation at G2-phase at 25 uM after 48 hrs by propidium iodide staining based flow cytometry (reference value: 14.08%); assay type: functional
[13] = system: HT-29; test: Induction of apoptosis in human HT-29 cells assessed as reduction in BCL2 expression after 48 hrs by Western blot analysis; assay type: functional, cell-based
Outline: (§1)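 HT29 or SW620 cells were treated at 0, 25, 50 and 75 μM for 48 h and lysed in RIPA with protease and phosphatase inhibitors. Protein was quantified by BCA. 50 μg lysate was run on 8–15% SDS-PAGE and transferred to PVDF. Blocking was 5% BSA/TBST for 2 h; primary antibodies were applied overnight at 4 °C, then HRP secondary 1 h at room temperature.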

[14] = system: HT-29; test: Cell cycle arrest in human HT-29 cells assessed as accumulation at G2-phase at 25 uM after 48 hrs by propidium iodide staining based flow cytometry (reference value: 15.45%); assay type: functional
[15] = target: Non-receptor tyrosine-protein kinase TYK2 (Homo sapiens, UniProt P29597); test: Inhibition of human TYK2 JH1 catalytic domain (V877 to C1187 residues) expressed in mammalian expression system assessed as residual activity at 5 uM by KINOMEscan assay relative to control
[16] = system: HT-29; test: Cell cycle arrest in human HT-29 cells assessed as accumulation at S-phase at 50 uM after 48 hrs by propidium iodide staining based flow cytometry (reference value: 37.82%); assay type: functional
[17] = system: HT-29; test: Cell cycle arrest in human HT-29 cells assessed as accumulation at S-phase at 25 uM after 48 hrs by propidium iodide staining based flow cytometry (reference value: 37.82%); assay type: functional
[18] = target: Dual specificity mitogen-activated protein kinase kinase 1 (Homo sapiens, UniProt Q02750); test: Inhibition of full length human MEK1 (M1 to V393 residues) expressed in mammalian expression system assessed as residual activity at 5 uM by KINOMEscan assay relative to control
[19] = target: T2, RAC-beta serine/threonine-protein kinase (Homo sapiens, UniProt P31751); test: Binding affinity to human AKT2 expressed in bacterial expression system by KINOMEscan assay
[20] = system: SW-620; test: Down regulation of cyclin-B1 expression in human SW620 cells after 48 hrs by Western blot analysis; assay type: functional, cell-based; outline: as §1
[21] = system: SW-620; test: Induction of apoptosis in human SW620 cells assessed as late apoptotic cells at 25 uM after 48 hrs by Annexin-V-FITC/propidium iodide staining based flow cytometry (reference value: 1.2%); assay type: functional
[22] = system: HT-29; test: Induction of apoptosis in human HT-29 cells assessed as early apoptotic cells at 50 uM after 48 hrs by Annexin-V-FITC/propidium iodide staining based flow cytometry (reference value: 1%); assay type: functional
[23] = target: Cyclin-dependent kinase 16 (Homo sapiens, UniProt Q00536); test: Inhibition of human PCTK1 (G160 to A474 residues) expressed in mammalian expression system assessed as residual activity at 5 uM by KINOMEscan assay relative to control
[24] = target: Platelet-derived growth factor receptor alpha (Homo sapiens, UniProt P16234); test: Binding affinity to human PDGFRA (V575 to D1002 residues) expressed in mammalian expression system by KINOMEscan assay
[25] = target: T2, RAC-beta serine/threonine-protein kinase; test: Inhibition of human AKT2 expressed in bacterial expression system assessed as residual activity at 5 uM by KINOMEscan assay relative to control
[26] = system: SW-620; test: Cell cycle arrest in human SW620 cells assessed as increase in accumulation at G2/M-phase after 48 hrs by propidium iodide staining based flow cytometry; assay type: functional
[27] = system: HT-29; test: Cell cycle arrest in human HT-29 cells assessed as accumulation at G1-phase at 25 uM after 48 hrs by propidium iodide staining based flow cytometry (reference value: 41.86%); assay type: functional
[28] = target: High affinity nerve growth factor receptor (Homo sapiens, UniProt P04629); test: Binding affinity to human TRKA (G475 to G790 residues) expressed in mammalian expression system by KINOMEscan assay
[29] = target: Mitogen-activated protein kinase 3 (Homo sapiens, UniProt P27361); test: Binding affinity to full length human ERK1 (M1 to P379 residues) expressed in bacterial expression system by KINOMEscan assay

For `CC(C)CN(C(=O)c1cccnc1)c1c2ccccc2c(=O)n2c1[nH]c1ccccc12`, the Activity [1] was 100%, the Kd [2] was no less than 5 µM and the Kd [3] was no less than 5 µM. The Kd [4] was no less than 5 µM, the Activity [5] was 12.1% and the Kd [6] was no less than 5 µM. It also gave an Activity [7] of 86%, a GI50 [8] of 23.8 µM and an Activity [9] of 31.67%. For the same compound, the Activity [10] was “Dose-dependent effect”, the Activity [11] was 29.26% and the Activity [12] was 14.72%. For the same compound, the Activity [13] was “Dose-dependent effect”, the Activity [14] was 16.97% and the Activity [15] was 73%. It also gave an Activity [16] of 35.86%, an Activity [17] of 37.2% and an Activity [18] of 91%. For the same compound, the Kd [19] was no less than 5 µM, the Activity [20] was “Dose-dependent effect” and the Activity [21] was 4.1%. The Activity [22] was 1.7%, the Activity [23] was 95% and the Kd [24] was no less than 5 µM. The Activity [25] was 100%, the Activity [26] was “Dose-dependent effect” and the Activity [27] was 42.5%. The Kd [28] was no less than 5 µM and the Kd [29] was no less than 5 µM.

Source: ChEMBL document CHEMBL4229410, “Facile construction of fused benzimidazole-isoquinolinones that induce cell-cycle arrest and apoptosis in colorectal cancer cells” (Bioorg Med Chem, 2018)
